Reference: ChEMBL document CHEMBL1134582 (J Med Chem, 2001)

target: T1, Adenosine receptor A1 (Rattus norvegicus) (UniProt P25099); assay: Agonistic activity expressed as the amount of [35S]-GTP gamma-S bound at rat Adenosine A1 receptor; assay type: functional; conditions: not given
T1 sequence (whole entry): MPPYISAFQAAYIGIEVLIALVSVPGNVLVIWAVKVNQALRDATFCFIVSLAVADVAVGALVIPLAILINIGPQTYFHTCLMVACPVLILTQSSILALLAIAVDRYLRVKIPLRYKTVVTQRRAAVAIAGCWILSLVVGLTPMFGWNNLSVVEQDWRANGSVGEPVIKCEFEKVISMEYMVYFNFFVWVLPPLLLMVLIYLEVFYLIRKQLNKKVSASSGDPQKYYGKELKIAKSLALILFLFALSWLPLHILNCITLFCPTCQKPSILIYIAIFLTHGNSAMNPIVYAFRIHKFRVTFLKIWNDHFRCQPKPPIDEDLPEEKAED
Outline: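 [35S]GTPγS binding used 2 µg of rat cortex membrane protein with 10 µM GDP and 100 mM NaCl, incubated 90 min at 25 °C. Mean ±SEM, n=3.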

`OC[C@H]1O[C@@H](n2cnc3c(NC4CCCC4)ncnc32)[C@H](O)[C@@H]1O` was tested, and the Activity was 100.

target: T2, Adenosine receptor A3 (Homo sapiens) (UniProt P0DMS8); assay: Agonistic activity expressed as the amount of [35S]GTP gamma-S bound at adenosine A3 receptor; assay type: functional; conditions: not given
T2 sequence (whole entry): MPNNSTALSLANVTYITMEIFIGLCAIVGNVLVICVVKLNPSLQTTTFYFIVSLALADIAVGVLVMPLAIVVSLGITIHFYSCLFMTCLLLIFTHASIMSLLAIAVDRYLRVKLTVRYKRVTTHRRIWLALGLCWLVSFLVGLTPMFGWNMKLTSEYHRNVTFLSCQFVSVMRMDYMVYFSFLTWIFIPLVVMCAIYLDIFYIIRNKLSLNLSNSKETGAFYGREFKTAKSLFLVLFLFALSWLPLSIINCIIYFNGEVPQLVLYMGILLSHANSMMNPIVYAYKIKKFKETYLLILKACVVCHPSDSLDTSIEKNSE
Outline: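 Membranes from CHO cells expressing the human A3 receptor (1–1.5 µg protein) were incubated with 1 µM GDP and no NaCl for 90 min at 25 °C. Mean ±SEM, n=3.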

Compound `CCNC(=O)[C@H]1O[C@@H](n2cnc3c(N)ncnc32)[C@H](O)[C@@H]1O` has an Activity of 100.

target: T3, Adenosine receptor A1 (Homo sapiens) (UniProt P30542); assay: Inhibition of Forskolin (10 nM) induced cAMP production at human Adenosine A1 receptor (compared to CPA in CHO cells); assay type: cell-based; conditions: in the assay text read “10 µM” for “10 nM”
T3 sequence (whole entry): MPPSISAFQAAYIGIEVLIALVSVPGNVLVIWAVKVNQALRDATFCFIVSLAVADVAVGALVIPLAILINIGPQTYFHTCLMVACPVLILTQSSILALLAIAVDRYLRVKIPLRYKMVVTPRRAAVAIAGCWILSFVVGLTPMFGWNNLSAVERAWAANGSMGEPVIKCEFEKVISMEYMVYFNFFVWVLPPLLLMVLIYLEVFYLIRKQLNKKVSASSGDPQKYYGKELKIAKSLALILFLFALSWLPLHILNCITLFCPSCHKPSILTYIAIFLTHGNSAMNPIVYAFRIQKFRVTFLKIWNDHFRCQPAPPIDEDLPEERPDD
Outline: (§1)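 Cells expressing the human receptor (A1 in CHO) were grown overnight as monolayers and kept in DMEM/HEPES at pH 7.4. […] Forskolin was added at 10 µM (final) for 15 min. cAMP was measured by binding-protein assay. […] Mean ±SEM, n=3.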

Going from `COC[C@H]1O[C@@H](n2cnc3c(NCc4cccc(I)c4)ncnc32)[C@H](O)[C@@H]1O` to `CCOC[C@H]1O[C@@H](n2cnc3c(NCc4cccc(I)c4)ncnc32)[C@H](O)[C@@H]1O`, the inhibition falls from 53% to 6%.

Going from `CCOC[C@H]1O[C@@H](n2cnc3c(N)nc(Cl)nc32)[C@H](O)[C@@H]1O` to `COC[C@H]1O[C@@H](n2cnc3c(N)nc(Cl)nc32)[C@H](O)[C@@H]1O`, the inhibition rises from 67% to 78%.

Compared with `CCOC[C@H]1O[C@@H](n2cnc3c(NC4CCCC4)nc(Cl)nc32)[C@H](O)[C@@H]1O`, `COC[C@H]1O[C@@H](n2cnc3c(NC4CCCC4)nc(Cl)nc32)[C@H](O)[C@@H]1O` is higher in inhibition: 62% for the first, 73% for the second.

Going from `CCOC[C@H]1O[C@@H](n2cnc3c(N)ncnc32)[C@H](O)[C@@H]1O` to `Nc1ncnc2c1ncn2[C@@H]1O[C@H](COC2CC2)[C@@H](O)[C@H]1O`, the inhibition rises from 57% to 61%.

Compared with `COC[C@H]1O[C@@H](n2cnc3c(NC4CCCC4)ncnc32)[C@H](O)[C@@H]1O`, `CCOC[C@H]1O[C@@H](n2cnc3c(NC4CCCC4)ncnc32)[C@H](O)[C@@H]1O` is lower in inhibition: 74% for the first, 69% for the second.

First: O[C@@H]1[C@H](O)[C@@H](COC2CC2)O[C@H]1n1cnc2c(NC3CCCC3)nc(Cl)nc21
Second: O[C@@H]1[C@H](O)[C@@H](COC2CC2)O[C@H]1n1cnc2c(NC3CCCC3)ncnc21
The inhibition of the first is lower: 43% for the first, 62% for the second.

First: Nc1nc(Cl)nc2c1ncn2[C@@H]1O[C@H](COC2CC2)[C@@H](O)[C@H]1O
Second: COC[C@H]1O[C@@H](n2cnc3c(NCc4cccc(I)c4)nc(Cl)nc32)[C@H](O)[C@@H]1O
The inhibition of the first is higher: 49% for the first, 37% for the second.

target: T1, Adenosine receptor A1 (Rattus norvegicus); assay: Agonistic activity expressed as the amount of [35S]-GTP gamma-S bound +1 uM CPA at rat Adenosine A1 receptor; assay type: functional; conditions: not given
Outline: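 Rat cortex membranes (2 µg protein) were incubated with 10 µM GDP and 100 mM NaCl for 90 min at 25 °C. Mean ±SEM, n=3.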

`OC[C@H]1O[C@@H](n2cnc3c(NC4CCCC4)ncnc32)[C@H](O)[C@@H]1O` showed an Activity of 100.

target: T3, Adenosine receptor A1 (Homo sapiens); assay: Inhibition of 10 nM Forskolin-induced cAMP production at human Adenosine A1 receptor compared to CPA in CHO cells; assay type: functional, cell-based; conditions: in the assay text read “10 µM” for “10 nM”; outline: as §1

Compared with `COC[C@H]1O[C@@H](n2cnc3c(N)ncnc32)[C@H](O)[C@@H]1O`, `OC[C@H]1O[C@@H](n2cnc3c(NC4CCCC4)ncnc32)[C@H](O)[C@@H]1O` is lower in inhibition: 75% for the first, 69% for the second.

target: T2, Adenosine receptor A3 (Homo sapiens); assay: Agonistic activity expressed as the amount of [35S]GTP gamma-S bound +1 uM NECA at adenosine A3 receptor; assay type: functional; conditions: not given
Outline: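 Human A3 receptor in CHO-cell membranes (1–1.5 µg) was incubated with 1 µM GDP and no NaCl for 90 min at 25 °C. Mean ±SEM, n=3.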

In the case of `CCNC(=O)[C@H]1O[C@@H](n2cnc3c(N)ncnc32)[C@H](O)[C@@H]1O`, the Activity is reported as 100.
